ChEMBL document CHEMBL1154372, “Steroidal sapogenins and glycosides from the rhizomes of Dioscorea bulbifera” (J Nat Prod, 2009)
Calls of active or inactive are those of the source. No cut-off for these calls is given here.

system: Bel-7402; assay: Cytotoxicity against human Bel7402 cells at 10 uM after 48 hrs by MTT assay; type: functional; details: not given
Method in brief: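 Bel-7402 human hepatocellular carcinoma cells were grown in DMEM with 10% fetal calf serum at 37 °C under 5% CO2 and subcultured twice weekly. Cells were seeded at 7500 per well and, after 24 h, compound was added at 10 µM. After 48 h exposure in triplicate, MTT was added, formazan was dissolved in DMSO and absorbance was read at 570 nm. The value is % inhibition.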

Structure (SMILES) | Activity
C[C@@H]1[C@@]2(CC[C@@](C)(CO)O2)O[C@H]2C[C@H]3[C@@H]4CCC5=CC(=O)CC[C@]5(C)[C@H]4CC[C@]3(C)[C@]21O | inactive
C[C@@H]1O[C@@H](O[C@H]2[C@H](O[C@H]3CC[C@@]4(C)C(=CC[C@@H]5[C@@H]4CC[C@@]4(C)[C@H]5C[C@@H]5O[C@]6(CC[C@](C)(O)CO6)[C@@H](C)[C@@]54O)C3)O[C@H](CO)[C@@H](O)[C@@H]2O[C@@H]2O[C@@H](C)[C@H](O)[C@@H](O)[C@H]2O)[C@H](O)[C@H](O)[C@H]1O | inactive
C[C@@H]1CC[C@@]2(OC1)O[C@H]1C[C@H]3[C@@H]4CCC5=C[C@@H](O[C@@H]6O[C@H](CO)[C@@H](O)[C@H](O[C@@H]7O[C@@H](C)[C@H](O)[C@@H](O)[C@H]7O)[C@H]6O[C@@H]6O[C@@H](C)[C@H](O)[C@@H](O)[C@H]6O)CC[C@]5(C)[C@H]4CC[C@]3(C)[C@@]1(O)[C@@H]2C | 99.1%
C[C@@H]1[C@@]2(CC[C@](C)(O)CO2)O[C@H]2C[C@H]3[C@@H]4CCC5=CC(=O)CC[C@]5(C)[C@H]4CC[C@]3(C)[C@]21O | inactive
C[C@@H]1[C@@]2(CC[C@@](C)(CO)O2)O[C@H]2C[C@H]3[C@@H]4C=CC5=CC(=O)CC[C@]5(C)[C@H]4CC[C@]3(C)[C@]21O | inactive
C[C@@H]1O[C@@H](O[C@@H]2[C@@H](O)[C@H](O[C@H]3CC[C@@]4(C)C(=CC[C@@H]5[C@@H]4CC[C@@]4(C)[C@H]5C[C@@H]5O[C@]6(CC[C@](C)(O)CO6)[C@@H](C)[C@@]54O)C3)O[C@H](CO)[C@H]2O)[C@H](O)[C@H](O)[C@H]1O | inactive
C[C@@H]1CC[C@@]2(OC1)O[C@H]1C[C@H]3[C@@H]4CCC5=CC(=O)CC[C@]5(C)[C@H]4CC[C@]3(C)[C@@]1(O)[C@@H]2C | inactive
C/C(C(=O)CC[C@@H](C)CO)=C1/C(=O)C[C@H]2[C@@H]3CCC4=C[C@@H](O[C@@H]5O[C@H](CO)[C@@H](O)[C@H](O[C@@H]6O[C@@H](C)[C@H](O)[C@@H](O)[C@H]6O)[C@H]5O[C@@H]5O[C@@H](C)[C@H](O)[C@@H](O)[C@H]5O)CC[C@]4(C)[C@H]3CC[C@]12C | inactive

system: SMMC-7721; assay: Growth inhibition of human SMMC7721 cells after 48 hrs by MTT assay; type: functional, cell-based; details: SMMC-7721, 48 h
Method in brief: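 SMMC7721 human hepatocellular carcinoma cells were kept in DMEM with 10% fetal calf serum at 37 °C and 5% CO2, and passaged twice weekly to stay in log growth. After 24 h at 7500 cells per well, compounds were added at various concentrations for 48 h, in triplicate. Viability was read as MTT formazan dissolved in DMSO, at 570 nm. IC50 determined; 10-hydroxycamptothecin served as positive control.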

Structure (SMILES) | IC50
C[C@@H]1CC[C@@]2(OC1)O[C@H]1C[C@H]3[C@@H]4CCC5=C[C@@H](O[C@@H]6O[C@H](CO)[C@@H](O)[C@H](O[C@@H]7O[C@@H](C)[C@H](O)[C@@H](O)[C@H]7O)[C@H]6O[C@@H]6O[C@@H](C)[C@H](O)[C@@H](O)[C@H]6O)CC[C@]5(C)[C@H]4CC[C@]3(C)[C@@]1(O)[C@@H]2C | 4540 nM
CC[C@@]1(O)C(=O)OCc2c1cc1n(c2=O)Cc2cc3cc(O)ccc3nc2-1 [HYDROXYCAMPTOTHECIN] | 140 nM
